Assay results reported in paper PMC4796946 (Nature, 2015).
“Also recorded” adds a separate entry of the source.

How the values were obtained:
[1] = molecular target: GPR65 mutant receptors (D153A, R187L, F242A, Y272A) (Homo sapiens, UniProt Q8IYL9, D153A); test: cAMP reporter assay at GPR65 mutant receptors; assay type: cell-based; details: GPR65 D153A
Procedure, shortened: (§1)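 GloSensor cAMP assay in HEK293-T cells co-transfected with receptor (wild-type or mutant) and GloSensor 7A, plated at 15,000 cells/well for at least 6 h. Cells were loaded with luciferin (4 mM, pH 8.4, 90 min, 37 °C), which was then removed. Test compound was added in NaOH-adjusted pH solutions (HBSS, 10 mM HEPES, 10 mM MES), 20 min at room temperature. Luminescence is given as RLU fold of buffer basal. Curves were fitted with a 4-parameter logistic; n≥3.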

[2] = system: GPR65 mutant receptors (D153A, R187L, F242A, Y272A); test: cAMP reporter assay at GPR65 mutant receptors; assay type: cell-based, human; details: GPR65 R187L, F242A, Y272A
Procedure, shortened: as §1

GPR65 = GPR65 (Homo sapiens, UniProt Q8IYL9); test: Split-luciferase cAMP reporter assay, GPR65; assay type: cell-based; details: for inhibition of GPR65: receptors activated by protons or by BTB09089; for activity at GPR65: effect on proton response, cAMP
Procedure, shortened: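 GPR65 was co-transfected with the GloSensor reporter into HEK293-T cells, which were then luciferin-loaded (4 mM, pH 8.4, 90 min, 37 °C). Test compound was applied in pH-adjusted HBSS/HEPES/MES buffer for 20 min at room temperature. The receptor was activated either by protons at pH 7.40 or by 30 μM reference agonist at pH 8.40. Luminescence was normalised to buffer basal. Data come from at least three assays, each at least in triplicate (≥16 measurements total).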

GPR68 [3] = molecular target: T1, GPR68 (Homo sapiens, UniProt Q15743); test: Split-luciferase; assay type: cell-based; details: for stimulation of cAMP production by benzodiazepines: 10 μM, pH 6.50 or 7.40
Procedure, shortened: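 HEK293-T cells were co-transfected with receptor and GloSensor 7A reporter and plated at least 6 h at 15,000 cells/well in 1% dialysed FBS DMEM. Cells were loaded with 4 mM luciferin in drug buffer, pH 8.4, for 90 min at 37 °C; luciferin was then removed. Proton concentration-responses ran without and with rising test compound levels premixed in pH-adjusted HBSS/HEPES/MES (TAPS at high pH; BSA for some). Plates stood 20 min at room temperature before luminescence reading. Data were fitted to an allosteric operational model, with proton pEC50 as pKA.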

phosphodiesterases = test: Phosphodiesterase inhibition
control HEK293 T cells = test: cAMP reporter assay at control HEK293 T cells; assay type: cell-based, human
Procedure, shortened: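 Control HEK293-T cells were run in the GloSensor cAMP format: luciferin loading at 4 mM, pH 8.4, 90 min, 37 °C, then removal. Test compound in pH-adjusted HBSS/HEPES/MES buffer was applied for 20 min at room temperature before luminescence reading. Results are normalised fold of basal from at least three assays, each at least in triplicate (≥16 measurements).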

GPR68 [4] = molecular target: T1, GPR68; test: Calcium mobilization assay; assay type: cell-based; details: 10 μM, GPR68 wild-type
Procedure, shortened: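 HEK293-T cells were transfected, plated overnight in DMEM with 1% dialysed FBS at 15,000 cells/well, then loaded 60 min at 37 °C (5% CO2) with Fluo-4 Direct dye in drug buffer containing 2.5 mM probenecid, pH 8.0. Test compound was added first (10 μM final before the pH addition), followed by 10 min reading. pH solutions (HBSS, 7 mM each HEPES/HEPPS/MES, NaOH-adjusted) were then added. Fluorescence was read 1/s for 4 min and expressed as fold of basal; n=3.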

[5] = system: wild-type and GPR68 KO mice; test: Fear conditioning; assay type: in vivo
[6] = system: PKA and MAP kinase pathways; assay type: cell-based, human; details: 50 μM, 10 min, GPR68-expressing HEK293 cells
GPR68 [7] = molecular target: T1, GPR68; test: Yeast growth assay, GPR68 paired with chimeric Gq yeast; assay type: cell-based; details: library screen at 10 μM
Procedure, shortened: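 Yeast with receptor were diluted in SD-His-Ura medium to OD600 0.02 final. Test compound was 10 μM final, in triplicate, with 3-amino-1,2,4-triazole (pH 5.4) at a level set by titration without ligand. Growth ran at 30 °C for 2–5 days. Cells were resuspended and read at OD600. % growth stimulation = […], given as mean ± SEM of three wells.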

GPR4 = GPR4 (Homo sapiens, UniProt P46093); test: Split-luciferase cAMP reporter assay, GPR4; assay type: cell-based; details: effect on proton response
Procedure, shortened: as §1

[8] = cited from earlier work
GABAA receptor = test: Radioligand binding profiling
Procedure, shortened: (§2)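 Membranes came from animal brain tissue, stable cell lines or transiently transfected HEK293-T cells. Competition binding used a fixed radioligand concentration, incubated in the dark at 22 °C, and was ended by vacuum filtration onto GF/B filters, followed by beta counting. Values are mean pKi (n=2–4).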

A2A receptor = A2A receptor (Homo sapiens, UniProt P29274); test: Radioligand binding profiling; details: profiling against 58 GPCRs, ion channels, and transporters
Procedure, shortened: as §2

GPR68 [9] = molecular target: T1, GPR68; test: PI hydrolysis assay in GPR68-transfected HEK293-T cells; assay type: cell-based; details: 10 μM, under equilibrium
Procedure, shortened: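 Transfected HEK293-T cells (24 h) were plated in 10% FBS DMEM. After 5 h they were labelled overnight with 3H-inositol (1 μCi/well) in inositol-free DMEM with 5% dialysed FBS. Cells were washed with HBSS, 10 mM HEPES, 10 mM MES, 20 mM LiCl, pH 8.4. pH-adjusted solutions containing 20 mM LiCl and 10 μM test compound were applied for 20 min. Extraction used 50 mM ice-cold formic acid, 4 °C for 30 min; extracts were bead-captured (4 °C, 30 min) and counted as cpm; n=3.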

5-HT2B = 5-HT2B (Homo sapiens, UniProt P41595); test: Radioligand binding profiling; details: profiling against 58 GPCRs, ion channels, and transporters
Procedure, shortened: as §2

[10] = cAMP production, proton as agonist

T1 sequence (Q15743 whole entry): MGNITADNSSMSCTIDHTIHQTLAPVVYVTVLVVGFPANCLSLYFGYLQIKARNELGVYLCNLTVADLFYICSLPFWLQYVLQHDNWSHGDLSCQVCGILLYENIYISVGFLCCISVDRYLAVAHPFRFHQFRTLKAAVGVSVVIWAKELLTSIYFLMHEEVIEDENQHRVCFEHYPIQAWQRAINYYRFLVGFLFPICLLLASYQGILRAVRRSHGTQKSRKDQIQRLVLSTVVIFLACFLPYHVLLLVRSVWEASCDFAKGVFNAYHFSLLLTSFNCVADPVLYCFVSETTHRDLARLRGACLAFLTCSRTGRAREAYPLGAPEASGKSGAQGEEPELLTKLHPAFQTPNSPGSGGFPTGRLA
Chain of GPR65 (Q8IYL9 whole entry): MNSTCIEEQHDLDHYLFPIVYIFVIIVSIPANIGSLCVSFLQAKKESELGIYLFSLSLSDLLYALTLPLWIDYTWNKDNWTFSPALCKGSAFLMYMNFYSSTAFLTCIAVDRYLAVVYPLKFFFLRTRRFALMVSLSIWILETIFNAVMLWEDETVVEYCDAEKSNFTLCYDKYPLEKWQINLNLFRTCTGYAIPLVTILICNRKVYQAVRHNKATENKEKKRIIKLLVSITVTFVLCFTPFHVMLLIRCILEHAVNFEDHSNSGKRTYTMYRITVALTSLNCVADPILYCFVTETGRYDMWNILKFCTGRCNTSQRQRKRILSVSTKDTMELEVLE
Chain of GPR4 (P46093 whole entry): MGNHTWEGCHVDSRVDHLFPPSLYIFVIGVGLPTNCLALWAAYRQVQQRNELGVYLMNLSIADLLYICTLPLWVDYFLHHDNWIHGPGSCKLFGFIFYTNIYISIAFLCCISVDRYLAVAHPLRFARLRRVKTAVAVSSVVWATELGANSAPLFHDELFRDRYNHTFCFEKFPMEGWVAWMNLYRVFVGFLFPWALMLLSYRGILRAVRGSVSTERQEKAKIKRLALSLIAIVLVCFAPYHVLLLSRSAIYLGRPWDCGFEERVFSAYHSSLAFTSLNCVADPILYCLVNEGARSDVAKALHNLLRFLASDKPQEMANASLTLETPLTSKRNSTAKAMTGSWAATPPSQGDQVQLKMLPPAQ
Chain of GPR65 mutant receptors (D153A, R187L, F242A, Y272A) (Homo sapiens, UniProt Q8IYL9, D153A) (Q8IYL9 whole entry D153A): as the sequence (Q8IYL9 whole entry) above, with D153A counted along it
Chain of 5-HT2B (P41595 whole entry): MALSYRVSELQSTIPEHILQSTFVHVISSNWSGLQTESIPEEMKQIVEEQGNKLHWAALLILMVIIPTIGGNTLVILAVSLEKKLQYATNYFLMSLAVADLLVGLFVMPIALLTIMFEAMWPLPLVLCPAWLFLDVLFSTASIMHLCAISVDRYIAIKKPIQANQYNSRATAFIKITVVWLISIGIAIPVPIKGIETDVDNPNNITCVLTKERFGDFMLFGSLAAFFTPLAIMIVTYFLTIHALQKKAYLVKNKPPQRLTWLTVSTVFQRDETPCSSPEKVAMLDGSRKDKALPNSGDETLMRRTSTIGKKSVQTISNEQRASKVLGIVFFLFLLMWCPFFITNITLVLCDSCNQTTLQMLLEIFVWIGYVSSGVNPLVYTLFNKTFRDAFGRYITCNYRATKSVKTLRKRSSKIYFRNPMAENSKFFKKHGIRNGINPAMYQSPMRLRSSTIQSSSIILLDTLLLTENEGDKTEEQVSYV
Chain of A2A receptor (P29274 whole entry): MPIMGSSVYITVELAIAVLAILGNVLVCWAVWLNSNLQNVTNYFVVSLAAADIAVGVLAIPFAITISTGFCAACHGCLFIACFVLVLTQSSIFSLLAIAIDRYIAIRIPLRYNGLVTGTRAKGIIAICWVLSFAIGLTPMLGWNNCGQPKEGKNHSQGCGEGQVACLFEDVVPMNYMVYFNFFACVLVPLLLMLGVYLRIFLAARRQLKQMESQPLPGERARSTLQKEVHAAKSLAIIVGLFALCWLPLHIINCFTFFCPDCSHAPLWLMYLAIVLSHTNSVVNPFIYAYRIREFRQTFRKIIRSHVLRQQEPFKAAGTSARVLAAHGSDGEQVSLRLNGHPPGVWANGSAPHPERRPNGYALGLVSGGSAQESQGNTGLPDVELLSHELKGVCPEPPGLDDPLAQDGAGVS

## CN1N=C(SCc2ccc(Cl)cc2Cl)Sc2c1cnn(C)c2=O [BTB09089, reference compound]
[1]
  effect of D153A mutation on compound activity: no effect
[2]
  effect of R187L, F242A, Y272A mutations on compound activity: reduced the activity
GPR65
  agonist activity at GPR65 (qualitative): weak agonist activity
  mode of action at GPR65: allosteric agonist
  potentiation of proton efficacy/activity at GPR65: failed to potentiate

## Nc1nc(NCCc2ccccc2)nc(-c2ccccc2CO)n1 [C2]
GPR68 [3]; allosteric operational model, proton as agonist
  α-factor: 22
GPR68 [3]; cAMP production
  leftward shift of proton response relative to ogerin: 3 fold

## Nc1nc(NCCCc2ccccc2)nc(-c2ccccc2CO)n1 [C3]
GPR68 [3]; [10]
  allosteric effect (qualitative comparison): reduced allostery

## Nc1nc(NCCCCc2ccccc2)nc(-c2ccccc2CO)n1 [C4]
GPR68 [3]; [10]
  allosteric effect (qualitative comparison): reduced allostery

## Nc1nc(-c2ccc(Cl)c(Cl)c2)c(-c2ccncc2)s1 [CGH2466]
GPR68 [3]; [10]
  allosteric effect (qualitative comparison): much lower than that of ogerin
GPR68 [3]; with phosphodiesterase inhibitor Ro 20-1724
  GPR68 activity in the presence of Ro 20-1724: minimal activity
phosphodiesterases
  phosphodiesterase inhibition: potent phosphodieseterase inhibitor

## OC1CCC(Nc2nc(-c3ccccc3)nc3[nH]ccc23)CC1 (centres unmarked) [SLV320]
phosphodiesterases
  phosphodiesterase inhibition: potent phosphodieseterase inhibitor

## O=C1CCc2cc(-c3csc(NC(=O)c4ccc(-c5ccccc5F)o4)n3)ccc2N1 [ZINC9468042]
GPR65
  inhibition of GPR65: GPR65-specific inhibition

## COc1ccc(-c2csc(NC(=O)CSc3nc[nH]n3)n2)cc1OC [ZINC13684400]
Control HEK293 T cells
  activity at control cells: without measurable activity
[1]
  effect of D153A mutation on compound activity: much reduced the activity
[2]
  effect of R187L, F242A, Y272A mutations on compound activity: reduced the activity
GPR65
  mode of action at GPR65: allosteric agonist
  potentiation of proton efficacy/activity at GPR65: did not potentiate
GPR65; pH 8.40
  agonist activity at GPR65: over 2 fold of basal

## Nc1nc(NCc2ccccc2)nc(-c2cccc(CO)c2)n1 [ZINC32547799]
GPR68 [4]
  effect on proton-mediated calcium release: little effect
[5]; wild-type mice
  learning and memory: no measurable effect
[5]; wild-type mice, 10 mg/kg
  contextual and cue memory: no effect
  learning: no effect
[5]; wild-type mice, 30 mg/kg
  contextual and cue memory: no effect
  learning: enhanced

## O=C(Nc1nc(-c2ccc3c(c2)OCCO3)cs1)c1csnn1 [ZINC41613384]
GPR65
  inhibition of GPR65: GPR65-specific inhibition

## Cc1nc(-c2ncccn2)sc1C(=O)O[C@@H](c1ccccc1)c1ccncc1 [ZINC62678696]
GPR65
  inhibition of GPR65: GPR65-specific inhibition; also recorded: inhibited

## O=C1CN=C(c2ccccc2Cl)c2cc([N+](=O)[O-])ccc2N1 [clonazepam]
GPR68 [3]
  stimulation of cAMP production by benzodiazepines: stimulated cAMP production in a GPR68- and pH-dependent manner

## O=C1CN=C(c2ccccc2)c2cc(Cl)ccc2N1 [desmethyldiazepam]
GPR68 [3]
  stimulation of cAMP production by benzodiazepines: stimulated cAMP production in a GPR68- and pH-dependent manner

## O=C1Nc2ccc(Cl)cc2C(c2ccccc2Cl)=NC1O (centres unmarked) [lorazepam]
[6]
  activation of PKA and MAP kinase pathways: activate
GPR68 [3]
  stimulation of cAMP production by benzodiazepines: stimulated cAMP production in a GPR68- and pH-dependent manner
GPR68 [7]
  stimulation of yeast growth: more than two-fold
GPR4
  activity at GPR4: no activity
[8]
  concentration in plasma during treatment: micromolar
GABAA receptor
  activity in panel of CNS targets: substantial activity
GPR65
  activity at GPR65: no activity

## O=C1CN=C(c2ccccc2F)c2cc(Cl)ccc2N1 [norfludiazepam]
GPR68 [3]
  stimulation of cAMP production by benzodiazepines: stimulated cAMP production in a GPR68- and pH-dependent manner

## Nc1nc(NCc2ccccc2)nc(-c2ccccc2CO)n1 [ogerin]
[6]
  activation of PKA and MAP kinase pathways: activate
A2A receptor
  affinity at A2A receptor: moderate affinity
GPR68 [3]; [10]
  allosteric effect (qualitative comparison): much higher allosteric effect than lorazepam
GPR68 [9]
  effect on proton activity in PI hydrolysis: slightly potentiated
5-HT2B
  affinity at 5-HT2B: moderate affinity
GPR68 [4]
  effect on proton-mediated calcium release: inhibited
GPR4
  activity at GPR4: minimal PAM activity
GPR65
  activity at GPR65: minimal PAM activity
[5]; GPR68 KO mice, 10 mg/kg
  memory retrieval: no effect
[5]; WT mice, 10 mg/kg
  contextual-based fear memory: attenuated
  cue-based memory: without effects

## CCCCNc1c(C(=O)OCC)c(C)nc2c1cnn2CC [tracazolate]
phosphodiesterases
  phosphodiesterase inhibition: potent phosphodieseterase inhibitor
